{
  "source": "ChEMBL document CHEMBL3098105",
  "about": "“7,7'-Diazaindirubin--a small molecule inhibitor of casein kinase 2 in vitro and in cells” (Bioorg Med Chem, 2014)",
  "key": {"[1]": {"target": "Cyclin-dependent kinase 2/cyclin E1 (Homo sapiens) (UniProt P24864+P24941)", "assay": "Inhibition of CDK2/CycE (unknown origin) assessed as residual activity at 1 uM relative to control", "format": "protein-complex assay"}, "[2]": {"target": "Serine/threonine-protein kinase tousled-like 2 (Homo sapiens) (UniProt Q86UE8)", "assay": "Inhibition of human TLK2 assessed as residual activity at 1 uM relative to control"}, "DU-145": {"tested_on": "DU-145", "assay": "Antiproliferative activity against human DU145 cells after 3 days by sulforhodamine B assay", "format": "functional", "conditions": "DU-145, 72 h", "in_short": "(§1)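 Tested in the NCI 60 cell line panel. GI50 is the concentration giving 50% inhibition of cell growth, and values are the mean of two series of tests.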"}, "[3]": {"target": "Ephrin type-A receptor 3 (Homo sapiens) (UniProt P29320)", "assay": "Inhibition of human EphA3 assessed as residual activity at 1 uM relative to control"}, "[4]": {"target": "Serine/threonine-protein kinase B-raf (Homo sapiens) (UniProt P15056)", "assay": "Inhibition of wild type B-RAF (unknown origin) assessed as residual activity at 1 uM relative to control"}, "[5]": {"target": "Tyrosine-protein kinase receptor UFO (Homo sapiens) (UniProt P30530)", "assay": "Inhibition of human Axl assessed as residual activity at 1 uM relative to control"}, "[6]": {"target": "Tyrosine-protein kinase Fes/Fps (Homo sapiens) (UniProt P07332)", "assay": "Inhibition of human Fes assessed as residual activity at 1 uM relative to control"}, "[7]": {"target": "Tyrosine-protein kinase TXK (Homo sapiens) (UniProt P42681)", "sequence (P42681 whole entry)": "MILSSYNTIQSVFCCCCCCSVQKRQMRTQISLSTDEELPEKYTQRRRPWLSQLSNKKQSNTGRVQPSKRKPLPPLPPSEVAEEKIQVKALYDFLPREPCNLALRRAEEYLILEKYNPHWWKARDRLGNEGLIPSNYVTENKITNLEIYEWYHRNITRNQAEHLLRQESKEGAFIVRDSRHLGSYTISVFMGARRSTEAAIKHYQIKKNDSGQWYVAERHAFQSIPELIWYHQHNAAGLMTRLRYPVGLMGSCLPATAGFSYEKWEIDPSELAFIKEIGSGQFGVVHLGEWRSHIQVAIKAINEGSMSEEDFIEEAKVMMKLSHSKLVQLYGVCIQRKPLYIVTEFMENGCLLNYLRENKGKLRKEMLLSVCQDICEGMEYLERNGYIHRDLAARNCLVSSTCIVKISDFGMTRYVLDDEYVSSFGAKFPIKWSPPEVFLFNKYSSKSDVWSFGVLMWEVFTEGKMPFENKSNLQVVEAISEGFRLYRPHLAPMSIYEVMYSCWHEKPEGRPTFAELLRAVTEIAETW", "assay": "Inhibition of human Txk assessed as residual activity at 1 uM relative to control"}, "[8]": {"target": "Cyclin-dependent kinase 5/CDK5 activator 1 (Homo sapiens) (UniProt Q00535+Q15078)", "assay": "Inhibition of CDK5/p35NCK (unknown origin) assessed as residual activity at 10 uM relative to control", "format": "protein-complex assay"}, "[9]": {"target": "Serine/threonine-protein kinase MRCK beta (Homo sapiens) (UniProt Q9Y5S2)", "assay": "Inhibition of human MRCKbeta assessed as residual activity at 1 uM relative to control"}, "[10]": {"target": "Serine/threonine-protein kinase N2 (Homo sapiens) (UniProt Q16513)", "assay": "Inhibition of human PRK2 assessed as residual activity at 1 uM relative to control"}, "[11]": {"target": "Tyrosine-protein kinase ITK/TSK (Homo sapiens) (UniProt Q08881)", "assay": "Inhibition of human Itk assessed as residual activity at 1 uM relative to control"}, "[12]": {"target": "Protein kinase C theta type (Homo sapiens) (UniProt Q04759)", "assay": "Inhibition of human PKCtheta assessed as residual activity at 1 uM relative to control"}, "Homo sapiens": {"organism": "Homo sapiens", "assay": "Inhibition of S6K (unknown origin) assessed as residual activity at 1 uM relative to control"}, "[13]": {"target": "Tyrosine-protein kinase ABL1 (Homo sapiens) (UniProt P00519)", "sequence (P00519 whole entry)": "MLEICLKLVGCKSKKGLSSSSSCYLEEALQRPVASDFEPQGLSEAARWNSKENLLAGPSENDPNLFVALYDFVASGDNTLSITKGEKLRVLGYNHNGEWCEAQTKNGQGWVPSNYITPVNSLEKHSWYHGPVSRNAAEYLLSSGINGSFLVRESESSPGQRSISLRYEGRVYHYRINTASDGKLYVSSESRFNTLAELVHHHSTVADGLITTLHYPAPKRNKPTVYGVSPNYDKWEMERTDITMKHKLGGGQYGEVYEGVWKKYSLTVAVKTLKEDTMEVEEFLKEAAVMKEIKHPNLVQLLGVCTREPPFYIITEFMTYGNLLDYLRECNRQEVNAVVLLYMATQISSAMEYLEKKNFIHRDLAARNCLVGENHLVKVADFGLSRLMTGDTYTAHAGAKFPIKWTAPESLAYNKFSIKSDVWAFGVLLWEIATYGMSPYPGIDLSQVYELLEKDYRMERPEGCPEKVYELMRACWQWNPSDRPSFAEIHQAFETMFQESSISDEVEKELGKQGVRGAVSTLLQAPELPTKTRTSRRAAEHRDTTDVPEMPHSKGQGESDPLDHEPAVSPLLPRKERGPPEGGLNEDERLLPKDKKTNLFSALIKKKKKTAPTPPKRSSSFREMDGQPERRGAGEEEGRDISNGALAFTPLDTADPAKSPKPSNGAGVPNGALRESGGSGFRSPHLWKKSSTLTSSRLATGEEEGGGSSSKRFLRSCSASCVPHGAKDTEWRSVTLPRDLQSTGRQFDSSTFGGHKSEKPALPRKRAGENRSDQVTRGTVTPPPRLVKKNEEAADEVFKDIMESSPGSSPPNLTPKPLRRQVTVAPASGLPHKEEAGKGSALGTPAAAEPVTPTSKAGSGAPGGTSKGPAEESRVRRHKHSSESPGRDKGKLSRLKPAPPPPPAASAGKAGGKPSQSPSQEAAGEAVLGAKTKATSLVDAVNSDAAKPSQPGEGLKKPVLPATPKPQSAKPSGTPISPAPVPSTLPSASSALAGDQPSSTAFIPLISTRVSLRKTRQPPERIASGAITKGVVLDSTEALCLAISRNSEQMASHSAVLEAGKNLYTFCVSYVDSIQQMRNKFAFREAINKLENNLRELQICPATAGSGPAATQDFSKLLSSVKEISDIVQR", "assay": "Inhibition of human Abl assessed as residual activity at 1 uM relative to control"}, "[14]": {"target": "Platelet-derived growth factor receptor beta (Homo sapiens) (UniProt P09619)", "sequence (P09619 whole entry)": "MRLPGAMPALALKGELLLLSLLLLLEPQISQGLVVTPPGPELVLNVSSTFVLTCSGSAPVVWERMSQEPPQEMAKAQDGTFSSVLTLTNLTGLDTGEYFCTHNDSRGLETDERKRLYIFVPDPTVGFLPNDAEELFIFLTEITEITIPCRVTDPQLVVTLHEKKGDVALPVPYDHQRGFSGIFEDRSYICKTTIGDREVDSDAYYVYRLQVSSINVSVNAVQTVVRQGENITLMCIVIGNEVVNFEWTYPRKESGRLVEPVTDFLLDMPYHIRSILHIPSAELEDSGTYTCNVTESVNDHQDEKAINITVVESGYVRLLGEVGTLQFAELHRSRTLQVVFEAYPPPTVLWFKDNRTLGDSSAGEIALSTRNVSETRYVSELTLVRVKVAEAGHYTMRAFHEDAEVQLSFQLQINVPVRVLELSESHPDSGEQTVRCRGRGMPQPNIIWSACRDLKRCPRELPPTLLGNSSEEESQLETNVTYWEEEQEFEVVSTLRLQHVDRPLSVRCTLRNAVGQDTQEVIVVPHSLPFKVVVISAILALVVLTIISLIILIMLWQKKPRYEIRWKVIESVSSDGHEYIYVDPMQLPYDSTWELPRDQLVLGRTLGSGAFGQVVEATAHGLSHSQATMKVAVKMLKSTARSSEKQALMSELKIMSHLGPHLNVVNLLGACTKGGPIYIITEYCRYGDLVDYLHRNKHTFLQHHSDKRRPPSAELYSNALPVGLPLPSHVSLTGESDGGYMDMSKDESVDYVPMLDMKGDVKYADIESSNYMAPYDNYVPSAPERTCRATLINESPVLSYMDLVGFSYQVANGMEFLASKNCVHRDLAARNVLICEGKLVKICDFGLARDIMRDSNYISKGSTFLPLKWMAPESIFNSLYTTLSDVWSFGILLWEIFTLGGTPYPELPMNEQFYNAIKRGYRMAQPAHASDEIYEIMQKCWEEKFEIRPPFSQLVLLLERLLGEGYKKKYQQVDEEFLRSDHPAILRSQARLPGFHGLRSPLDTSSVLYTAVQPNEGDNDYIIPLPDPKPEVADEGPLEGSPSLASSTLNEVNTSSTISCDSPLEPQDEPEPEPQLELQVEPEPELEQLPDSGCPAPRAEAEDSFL", "assay": "Inhibition of human PDGFRbeta assessed as residual activity at 1 uM relative to control"}, "[15]": {"target": "Death-associated protein kinase 2 (Homo sapiens) (UniProt Q9UIK4)", "assay": "Inhibition of human DAPK2 assessed as residual activity at 1 uM relative to control"}, "[16]": {"target": "T1, Casein kinase II (Homo sapiens) (UniProt P67870+P68400+P19784)", "assay": "Inhibition of CK2-mediated Wnt signaling in human MCF7 cells assessed as reduction of beta-catenin level at 1 uM after 15 mins by Western blot analysis", "format": "cell-based", "in_short": "(§2)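 MCF7 cells were grown at 37 °C and 5% CO2 in DMEM with 10% heat-inactivated FBS and penicillin/streptomycin. Cells were exposed to 1 µM for the indicated times, with DMSO as the untreated control. Extracts were made in urea lysis buffer, and 20–40 µg protein was run on 10% SDS–PAGE. Blots were probed with primary antibodies (1:1000, overnight, 4 °C) and read by ECL, with β-actin as loading control.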"}, "[17]": {"target": "Fibroblast growth factor receptor 2 (Homo sapiens) (UniProt P21802)", "assay": "Inhibition of human FGFR2 assessed as residual activity at 1 uM relative to control"}, "[18]": {"target": "Protein kinase C eta type (Homo sapiens) (UniProt P24723)", "assay": "Inhibition of human PKCeta assessed as residual activity at 1 uM relative to control"}, "[19]": {"assay": "Antiproliferative activity against human UO31 cells after 3 days by sulforhodamine B assay", "format": "functional", "conditions": "UO-31, 72 h"}, "HL-60": {"tested_on": "HL-60", "assay": "Antiproliferative activity against human HL60 cells after 3 days by sulforhodamine B assay", "format": "functional", "conditions": "HL-60, 72 h", "in_short": "as §1"}, "[20]": {"target": "Casein kinase I isoform gamma-2 (Homo sapiens) (UniProt P78368)", "sequence (P78368 whole entry, looked up, canonical isoform)": "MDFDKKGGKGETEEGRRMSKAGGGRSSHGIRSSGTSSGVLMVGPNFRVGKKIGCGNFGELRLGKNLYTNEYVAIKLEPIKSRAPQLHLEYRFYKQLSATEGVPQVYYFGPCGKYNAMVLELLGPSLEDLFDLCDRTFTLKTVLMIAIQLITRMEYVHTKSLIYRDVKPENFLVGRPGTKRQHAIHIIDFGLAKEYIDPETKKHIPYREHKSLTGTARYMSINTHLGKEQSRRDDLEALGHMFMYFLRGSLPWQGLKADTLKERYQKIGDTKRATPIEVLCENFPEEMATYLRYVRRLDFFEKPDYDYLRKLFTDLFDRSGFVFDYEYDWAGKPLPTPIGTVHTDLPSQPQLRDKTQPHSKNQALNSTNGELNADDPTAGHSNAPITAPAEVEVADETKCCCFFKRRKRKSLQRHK", "assay": "Inhibition of human CK1gamma2 assessed as residual activity at 1 uM relative to control"}, "[21]": {"target": "Ribosomal protein S6 kinase alpha-2 (Homo sapiens) (UniProt Q15349)", "assay": "Inhibition of human Rsk3 assessed as residual activity at 1 uM relative to control"}, "[22]": {"target": "Rho-associated protein kinase 1 (Homo sapiens) (UniProt Q13464)", "assay": "Inhibition of human ROCK-1 assessed as residual activity at 1 uM relative to control"}, "A549": {"tested_on": "A549", "assay": "Antiproliferative activity against human A549 cells after 3 days by sulforhodamine B assay", "format": "functional", "conditions": "A549, 72 h", "in_short": "as §1"}, "[23]": {"target": "Calcium/calmodulin-dependent protein kinase type 1 (Homo sapiens) (UniProt Q14012)", "sequence (Q14012 whole entry, looked up)": "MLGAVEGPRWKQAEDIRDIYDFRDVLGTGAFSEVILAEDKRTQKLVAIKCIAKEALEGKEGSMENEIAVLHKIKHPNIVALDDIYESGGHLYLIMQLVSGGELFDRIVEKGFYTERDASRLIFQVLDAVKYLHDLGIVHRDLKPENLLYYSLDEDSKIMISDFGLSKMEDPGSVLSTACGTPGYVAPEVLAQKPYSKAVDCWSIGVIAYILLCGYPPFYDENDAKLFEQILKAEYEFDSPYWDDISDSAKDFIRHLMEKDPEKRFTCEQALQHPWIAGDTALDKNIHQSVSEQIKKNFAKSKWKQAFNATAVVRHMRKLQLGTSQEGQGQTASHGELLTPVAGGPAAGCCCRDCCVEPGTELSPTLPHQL", "assay": "Inhibition of human CaMK1 assessed as residual activity at 1 uM relative to control"}, "[24]": {"target": "Fibroblast growth factor receptor 1 (Homo sapiens) (UniProt P11362)", "assay": "Inhibition of FGF-R1 (unknown origin) assessed as residual activity at 1 uM relative to control"}, "[25]": {"target": "Tyrosine-protein kinase ABL1 (Homo sapiens) (UniProt P00519)", "assay": "Inhibition of ABL1 (unknown origin) assessed as residual activity at 10 uM relative to control"}, "[26]": {"target": "Protein kinase C beta type (Homo sapiens) (UniProt P05771)", "assay": "Inhibition of human PKCbeta2 assessed as residual activity at 1 uM relative to control"}, "[27]": {"target": "Dual specificity mitogen-activated protein kinase kinase 7 (Homo sapiens) (UniProt O14733)", "assay": "Inhibition of human MKK7beta assessed as residual activity at 1 uM relative to control"}, "[28]": {"target": "Serine/threonine-protein kinase TAO1 (Homo sapiens) (UniProt Q7L7X3)", "assay": "Inhibition of human TAO1 assessed as residual activity at 1 uM relative to control"}, "[29]": {"target": "T1, Casein kinase II (Homo sapiens)", "assay": "Inhibition of CK2 in human MCF7 cells assessed as time of delay for GSK3beta phosphorylation at Ser9 at 1 uM by Western blot analysis", "format": "cell-based", "in_short": "as §2"}, "[30]": {"target": "Dual specificity tyrosine-phosphorylation-regulated kinase 2 (Homo sapiens) (UniProt Q92630)", "assay": "Inhibition of human DYRK2 assessed as residual activity at 1 uM relative to control"}, "[31]": {"target": "Casein kinase I isoform delta (Homo sapiens) (UniProt P48730)", "sequence (P48730 whole entry, looked up, canonical isoform)": "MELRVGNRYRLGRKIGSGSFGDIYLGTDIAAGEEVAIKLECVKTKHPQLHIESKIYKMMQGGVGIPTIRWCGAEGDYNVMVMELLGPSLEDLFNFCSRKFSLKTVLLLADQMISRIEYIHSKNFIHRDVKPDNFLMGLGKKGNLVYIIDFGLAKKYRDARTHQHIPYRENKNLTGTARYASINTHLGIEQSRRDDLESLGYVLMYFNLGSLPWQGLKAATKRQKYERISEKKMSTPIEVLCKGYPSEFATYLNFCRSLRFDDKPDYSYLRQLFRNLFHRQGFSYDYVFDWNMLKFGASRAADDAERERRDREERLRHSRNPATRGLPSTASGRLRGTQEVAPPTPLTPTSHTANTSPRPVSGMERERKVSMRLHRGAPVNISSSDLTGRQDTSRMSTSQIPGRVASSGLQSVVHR", "assay": "Inhibition of human CK1d assessed as residual activity at 1 uM relative to control"}, "[32]": {"target": "Focal adhesion kinase 1 (Homo sapiens) (UniProt Q05397)", "sequence (Q05397 2-1052 limits assumed)": "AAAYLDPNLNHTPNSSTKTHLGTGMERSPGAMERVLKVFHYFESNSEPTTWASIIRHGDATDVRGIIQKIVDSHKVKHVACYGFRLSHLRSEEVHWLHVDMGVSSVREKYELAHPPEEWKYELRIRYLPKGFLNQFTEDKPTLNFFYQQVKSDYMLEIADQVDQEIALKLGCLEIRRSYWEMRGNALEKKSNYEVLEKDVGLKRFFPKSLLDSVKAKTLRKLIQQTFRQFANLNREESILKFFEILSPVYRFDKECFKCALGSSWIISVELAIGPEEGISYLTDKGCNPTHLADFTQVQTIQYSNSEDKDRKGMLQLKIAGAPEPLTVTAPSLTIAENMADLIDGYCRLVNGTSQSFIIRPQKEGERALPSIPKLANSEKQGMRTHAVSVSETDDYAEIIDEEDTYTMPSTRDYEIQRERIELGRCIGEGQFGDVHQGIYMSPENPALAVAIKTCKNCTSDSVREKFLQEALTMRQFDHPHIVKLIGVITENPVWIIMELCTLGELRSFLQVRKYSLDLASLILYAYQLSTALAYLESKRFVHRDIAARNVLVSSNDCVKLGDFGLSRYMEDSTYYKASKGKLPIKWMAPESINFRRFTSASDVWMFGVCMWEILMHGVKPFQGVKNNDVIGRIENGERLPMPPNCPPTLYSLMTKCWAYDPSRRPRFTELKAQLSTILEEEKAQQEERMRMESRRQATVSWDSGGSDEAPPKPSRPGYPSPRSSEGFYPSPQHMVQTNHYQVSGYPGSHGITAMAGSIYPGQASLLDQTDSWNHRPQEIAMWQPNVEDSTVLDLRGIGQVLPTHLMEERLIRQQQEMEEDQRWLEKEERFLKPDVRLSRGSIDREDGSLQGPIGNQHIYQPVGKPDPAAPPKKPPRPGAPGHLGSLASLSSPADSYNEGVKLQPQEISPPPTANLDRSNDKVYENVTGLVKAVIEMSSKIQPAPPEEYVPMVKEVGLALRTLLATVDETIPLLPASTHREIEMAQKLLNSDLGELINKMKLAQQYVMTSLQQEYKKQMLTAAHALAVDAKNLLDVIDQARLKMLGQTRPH", "assay": "Inhibition of human FAK assessed as residual activity at 1 uM relative to control"}},
  "note": "Active and inactive are the calls of the source. No cut-off for these calls is given here.",
  "data": [
    {"compound": "O=C1Nc2ncccc2/C1=C1/Nc2ncccc2C1=O", "values": [
      {"measurement": "Activity", "setting": "[1]", "result": 90, "unit": "%"},
      {"measurement": "Activity", "setting": "[2]", "result": 103, "unit": "%"},
      {"measurement": "GI50", "setting": "DU-145", "result": 474, "unit": "nM"},
      {"measurement": "Activity", "setting": "[3]", "result": 83, "unit": "%"},
      {"measurement": "Activity", "setting": "[4]", "result": 80, "unit": "%"},
      {"measurement": "Activity", "setting": "[5]", "result": 92, "unit": "%"},
      {"measurement": "Activity", "setting": "[6]", "result": 107, "unit": "%"},
      {"measurement": "Activity", "setting": "[7]", "result": 126, "unit": "%"},
      {"measurement": "Activity", "setting": "[8]", "result": 104, "unit": "%"},
      {"measurement": "Activity", "setting": "[9]", "result": 102, "unit": "%"},
      {"measurement": "Activity", "setting": "[10]", "result": 95, "unit": "%"},
      {"measurement": "Activity", "setting": "[11]", "result": 106, "unit": "%"},
      {"measurement": "Activity", "setting": "[12]", "result": 116, "unit": "%"},
      {"measurement": "Activity", "setting": "Homo sapiens", "result": 109, "unit": "%"},
      {"measurement": "Activity", "setting": "[13]", "result": 122, "unit": "%"},
      {"measurement": "Activity", "setting": "[14]", "result": 160, "unit": "%"},
      {"measurement": "Activity", "setting": "[15]", "result": 114, "unit": "%"},
      {"measurement": "inhibition", "setting": "[16]", "result": "Active"},
      {"measurement": "Activity", "setting": "[17]", "result": 125, "unit": "%"},
      {"measurement": "Activity", "setting": "[18]", "result": 98, "unit": "%"},
      {"measurement": "GI50", "setting": "[19]", "result": 1070, "unit": "nM"},
      {"measurement": "GI50", "setting": "HL-60", "result": 1850, "unit": "nM"},
      {"measurement": "Activity", "setting": "[20]", "result": 114, "unit": "%"},
      {"measurement": "Activity", "setting": "[21]", "result": 72, "unit": "%"},
      {"measurement": "Activity", "setting": "[22]", "result": 80, "unit": "%"},
      {"measurement": "GI50", "setting": "A549", "result": 236, "unit": "nM"},
      {"measurement": "Activity", "setting": "[23]", "result": 120, "unit": "%"},
      {"measurement": "Activity", "setting": "[24]", "result": 85, "unit": "%"},
      {"measurement": "Activity", "setting": "[25]", "result": 92, "unit": "%"},
      {"measurement": "Activity", "setting": "[26]", "result": 101, "unit": "%"},
      {"measurement": "Activity", "setting": "[27]", "result": 103, "unit": "%"},
      {"measurement": "Activity", "setting": "[28]", "result": 98, "unit": "%"},
      {"measurement": "TIME", "setting": "[29]", "result": 0.5, "unit": "h"},
      {"measurement": "Activity", "setting": "[30]", "result": 107, "unit": "%"},
      {"measurement": "Activity", "setting": "[31]", "result": 68, "unit": "%"},
      {"measurement": "Activity", "setting": "[32]", "result": 110, "unit": "%"}
    ]}
  ]
}
